In ChEMBL document CHEMBL1126061, “Cyclic RGD peptide analogues as antiplatelet antithrombotics” (J Med Chem, 1992):
*1 amine or outer side, *2 acyl side, *3 side chain or, on linkers, in order; H or OH if unused. Where a SMILES comes first, the peptide text is derived from it. Bridges are numbered along the chain shown (N, C = ends). [ ]: non-standard residue; d: D form. X1 = C[C@@H](O)[C@@H](C(=O)[*:2])N(c1cccc(CC[*:3])c1)[*:1]; X2 = C[C@H](O)[C@H](C(=O)[*:2])N(c1cccc(CC[*:3])c1)[*:1]

Biological target: Integrin alpha-IIb/beta-3 (Homo sapiens, UniProt P05106+P08514)
Experiment: The compound was tested for the inhibition of fibrinogen receptor
Type: protein-complex assay
In short: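 Solid-phase ELISA: human fibrinogen (10 µg/mL) coated, BSA-blocked; samples plus purified human platelet GPIIbIIIa (40 µg/mL) incubated 1 h at room temperature. Bound receptor detected with anti-GPIIbIIIa antibody AP3 (1 µg/mL, 1 h), then goat anti-mouse HRP (1 h); OPD/H2O2 at pH 5, stopped with H2SO4, absorbance 492-405 nm. IC50 from four-parameter fit; n ≥ 3.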

Sequence of Integrin alpha-IIb/beta-3 (P05106 27-788 limits assumed): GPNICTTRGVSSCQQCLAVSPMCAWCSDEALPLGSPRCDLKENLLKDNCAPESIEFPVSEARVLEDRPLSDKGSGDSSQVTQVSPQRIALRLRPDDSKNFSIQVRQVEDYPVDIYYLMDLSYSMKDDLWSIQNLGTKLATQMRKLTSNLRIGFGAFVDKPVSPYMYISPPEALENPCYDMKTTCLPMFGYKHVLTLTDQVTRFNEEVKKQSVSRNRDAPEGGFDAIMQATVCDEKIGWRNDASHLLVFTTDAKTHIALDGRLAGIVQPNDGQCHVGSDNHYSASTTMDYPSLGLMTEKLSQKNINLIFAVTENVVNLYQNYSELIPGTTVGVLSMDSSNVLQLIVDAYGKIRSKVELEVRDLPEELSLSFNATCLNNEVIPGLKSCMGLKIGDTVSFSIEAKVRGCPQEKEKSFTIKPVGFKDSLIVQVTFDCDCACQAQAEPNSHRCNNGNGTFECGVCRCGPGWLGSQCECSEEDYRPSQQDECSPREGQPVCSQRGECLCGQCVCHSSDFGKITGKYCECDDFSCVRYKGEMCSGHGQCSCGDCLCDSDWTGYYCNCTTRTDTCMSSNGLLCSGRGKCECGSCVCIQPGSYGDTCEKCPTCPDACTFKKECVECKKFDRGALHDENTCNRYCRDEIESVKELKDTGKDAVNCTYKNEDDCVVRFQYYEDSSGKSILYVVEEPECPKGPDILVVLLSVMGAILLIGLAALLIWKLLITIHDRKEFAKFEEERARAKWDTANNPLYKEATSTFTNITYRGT
Sequence of Integrin alpha-IIb/beta-3 (P08514 32-887 limits assumed): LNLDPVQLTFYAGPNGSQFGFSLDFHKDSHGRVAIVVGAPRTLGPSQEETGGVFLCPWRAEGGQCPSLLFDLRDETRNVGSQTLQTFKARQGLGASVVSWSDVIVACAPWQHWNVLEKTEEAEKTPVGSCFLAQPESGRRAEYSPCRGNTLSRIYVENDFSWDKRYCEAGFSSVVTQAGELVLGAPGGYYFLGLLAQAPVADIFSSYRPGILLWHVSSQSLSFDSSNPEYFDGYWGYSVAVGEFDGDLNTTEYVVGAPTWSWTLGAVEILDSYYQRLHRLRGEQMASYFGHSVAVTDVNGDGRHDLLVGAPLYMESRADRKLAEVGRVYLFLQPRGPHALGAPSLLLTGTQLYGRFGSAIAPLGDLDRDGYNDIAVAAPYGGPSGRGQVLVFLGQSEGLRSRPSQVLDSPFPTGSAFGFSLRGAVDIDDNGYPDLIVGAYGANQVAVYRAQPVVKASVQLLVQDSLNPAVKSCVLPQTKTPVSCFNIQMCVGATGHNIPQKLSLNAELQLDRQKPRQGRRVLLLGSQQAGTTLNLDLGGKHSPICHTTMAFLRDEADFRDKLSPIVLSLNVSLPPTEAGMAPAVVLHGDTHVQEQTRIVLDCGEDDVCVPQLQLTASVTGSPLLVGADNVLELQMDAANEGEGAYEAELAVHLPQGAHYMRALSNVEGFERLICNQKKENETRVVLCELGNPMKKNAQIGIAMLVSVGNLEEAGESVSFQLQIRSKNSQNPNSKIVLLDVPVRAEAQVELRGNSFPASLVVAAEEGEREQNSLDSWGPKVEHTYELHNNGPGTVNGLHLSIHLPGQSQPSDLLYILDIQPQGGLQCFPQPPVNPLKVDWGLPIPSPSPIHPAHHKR
Sequence of Integrin alpha-IIb/beta-3 (P08514 891-1039 limits assumed): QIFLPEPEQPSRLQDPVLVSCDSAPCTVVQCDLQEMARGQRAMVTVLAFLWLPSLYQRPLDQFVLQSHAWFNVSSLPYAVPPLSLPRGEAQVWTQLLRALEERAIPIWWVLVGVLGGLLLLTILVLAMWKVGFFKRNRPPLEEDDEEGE

Structure (SMILES)	IC50
CC(=O)NCC(=O)N[C@@H](CCCNC(=N)N)C(=O)NCC(=O)N[C@@H](CC(=O)O)C(=O)N[C@H](C(N)=O)C(C)C (Ac-GRGDV-NH2)	434 nM
N=C(N)NCCC[C@@H]1NC(=O)[C@@H](Cc2ccc(O)cc2)NC(=O)C[S+]([O-])C[C@@H](C(=O)O)NC(=O)[C@H](CC(=O)O)NC(=O)CNC1=O (stereo in doubt; 69A)	7.3 nM
N=C(N)NCCC[C@@H]1NC(=O)[C@@H](CCC(=O)O)NC(=O)CSC[C@@H](C(=O)O)NC(=O)[C@H](CC(=O)O)NC(=O)CNC1=O	260 nM
CC[C@@H](C)[C@H]1NC(=O)CSC[C@@H](C(=O)O)NC(=O)[C@H](CC(=O)O)NC(=O)CNC(=O)[C@H](CCCN=C(N)N)NC1=O	18 nM
C[C@@H](O)[C@@H]1NC(=O)C[S+]([O-])C[C@@H](C(=O)O)NC(=O)[C@H](CC(=O)O)NC(=O)CNC(=O)[C@H](CCCN=C(N)N)NC1=O (stereo in doubt; 71A)	1.8 nM
CC(C)(C)C[C@H]1NC(=O)CSC[C@@H](C(=O)O)NC(=O)[C@H](CC(=O)O)NC(=O)CNC(=O)[C@H](CCCN=C(N)N)NC1=O	22 nM
N=C(N)NCCC[C@@H]1NC(=O)[C@H](CCC(=O)O)NC(=O)CSC[C@@H](C(=O)O)NC(=O)[C@H](CC(=O)O)NC(=O)CNC1=O	15 nM
N=C(N)NCCC[C@@H]1NC(=O)[C@@H](CC(N)=O)NC(=O)CSC[C@@H](C(=O)O)NC(=O)[C@H](CC(=O)O)NC(=O)CNC1=O ({CH2CO}-[dN]RGDC-OH; thioether N-5)	35 nM
N=C(N)NCCC[C@@H]1NC(=O)[C@@H](CC(=O)O)NC(=O)CSC[C@@H](C(=O)O)NC(=O)[C@H](CC(=O)O)NC(=O)CNC1=O	500 nM
N=C(N)NCCC[C@@H]1NC(=O)[C@H](CCC(N)=O)NC(=O)CSC[C@@H](C(=O)O)NC(=O)[C@H](CC(=O)O)NC(=O)CNC1=O	43 nM
N=C(N)NCCC[C@@H]1NC(=O)CNC(=O)CCSC[C@@H](C(=O)O)NC(=O)[C@H](CC(=O)O)NC(=O)CNC1=O	75 nM
CCCC1SC[C@@H](C(=O)O)NC(=O)[C@H](CC(=O)O)NC(=O)CNC(=O)[C@H](CCCNC(=N)N)NC(=O)CNC1=O (stereo in doubt; 23A)	21 nM

The remaining compounds from weak to strong by IC50, led by results:

IC50	Structure (SMILES)
12 nM	CC(=O)NCC(=O)N[C@@H](CCCNC(=N)N)C(=O)NCC(=O)N[C@@H](CC(=O)O)C(=O)N[C@H](C(=O)O)C(C)C (Ac-GRGDV-OH)
11.6 nM	C[C@H](O)[C@H]1NC(=O)CSC[C@@H](C(=O)O)NC(=O)[C@H](CC(=O)O)NC(=O)CNC(=O)[C@H](CCCN=C(N)N)NC1=O
7 nM	C[C@H](O)[C@H]1Nc2cccc(c2)CCSC[C@@H](C(=O)O)NC(=O)[C@H](CC(=O)O)NC(=O)CNC(=O)[C@H](CCCN=C(N)N)NC1=O (H-[X2]RGDC-OH; thioether 1-5)
6 nM	CC[C@H](C)[C@@H]1NC(=O)CSC[C@@H](C(=O)O)NC(=O)[C@H](CC(=O)O)NC(=O)CNC(=O)[C@H](CCCN=C(N)N)NC1=O
5.6 nM	NCCC[C@@H]1NC(=O)CSC[C@@H](C(=O)O)NC(=O)[C@H](CC(=O)O)NC(=O)CNC(=O)[C@H](CCCN=C(N)N)NC1=O
5.3 nM	N=C(N)NCCC[C@@H]1NC(=O)[C@H](CC(N)=O)NC(=O)C[S+]([O-])C[C@@H](C(=O)O)NC(=O)[C@H](CC(=O)O)NC(=O)CNC1=O (stereo in doubt; 67B)
5 nM	N=C(N)NCCC[C@@H]1NC(=O)CNC(=O)C(c2ccc(-c3ccccc3)cc2)SC[C@@H](C(=O)O)NC(=O)[C@H](CC(=O)O)NC(=O)CNC1=O (stereo in doubt; 19A)
4.2 nM	N=C(N)NCCC[C@@H]1NC(=O)CNC(=O)CSC[C@@H](C(=O)O)NC(=O)[C@H](CC(=O)O)NC(=O)CNC1=O ({CH2CO}-GRGDC-OH; thioether N-5)
4 nM	N=C(N)NCCC[C@@H]1NC(=O)[C@H](CO)NC(=O)CSC[C@@H](C(=O)O)NC(=O)[C@H](CC(=O)O)NC(=O)CNC1=O
1.7 nM	C[C@@H](O)[C@@H]1Nc2cccc(c2)CCSC[C@@H](C(=O)O)NC(=O)[C@H](CC(=O)O)NC(=O)CNC(=O)[C@H](CCCN=C(N)N)NC1=O (H-[X1]RGDC-OH; thioether 1-5)
